Rows were chosen to be rich in hits. Some 3.4% of all compounds tested hit in one or more screens of this group.
SIRT5 block: sirtuin-5 (human) deacylase inhibition; Q9NXA8; AID 652115; inhibition, % at 15 µM; Purified SirT5, succinyl-peptide AMC, trypsin-coupled fluorescence; 1.1% of 330,000 active; in the data active = inhibition above about 15%; inconclusive = no clear call, values can overlap the other calls
E-selectin induc: induces E-selectin expression in human endothelial cells; P16581; HUVEC E-selectin immunofluorescence imaging; normalized: neutral wells 0, TNF-alpha wells 100; activation, % at 7.58 µM; 0.37% of 260,000 active; AID 686992;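 active = mean E-selectin-positive cell signal at least 10% of the positive control, reached in at least 60% of replicates, without over 20% cell loss; inconclusive = no rule given, readout overlaps actives, possibly toxicity-flagged; inactive = the rest, including those meeting only one limit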
Target sequence (P16581 whole entry, looked up): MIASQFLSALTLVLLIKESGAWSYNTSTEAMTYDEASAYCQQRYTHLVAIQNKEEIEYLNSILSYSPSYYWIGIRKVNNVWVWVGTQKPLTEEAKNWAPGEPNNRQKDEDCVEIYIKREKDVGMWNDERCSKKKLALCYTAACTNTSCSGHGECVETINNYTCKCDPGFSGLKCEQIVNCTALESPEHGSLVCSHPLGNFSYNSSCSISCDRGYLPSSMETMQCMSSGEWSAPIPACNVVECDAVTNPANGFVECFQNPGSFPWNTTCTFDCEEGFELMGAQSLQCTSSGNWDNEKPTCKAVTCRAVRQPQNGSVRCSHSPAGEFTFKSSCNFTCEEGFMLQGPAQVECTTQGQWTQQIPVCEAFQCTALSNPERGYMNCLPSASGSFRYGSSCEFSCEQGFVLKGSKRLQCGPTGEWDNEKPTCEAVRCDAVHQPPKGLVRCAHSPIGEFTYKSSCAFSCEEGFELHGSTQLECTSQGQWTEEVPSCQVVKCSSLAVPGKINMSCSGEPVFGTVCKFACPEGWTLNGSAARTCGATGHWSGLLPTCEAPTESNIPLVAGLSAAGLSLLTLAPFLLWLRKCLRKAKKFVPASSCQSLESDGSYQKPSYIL
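Read-out basis: % PE-positive cells; Test system: HUVEC primary endothelial cells; Technique: immunofluorescence imaging; Dosing: single-point compound dose.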
AF4-AF9 inh: inhibitors of human MLL-AF4/AF9 interaction. P42568. 0.47% of 350,000 active. AlphaScreen, biotin-AF4 peptide binding to FLAG-AF9. inhibition, % at 10 µM;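 active = every replicate reaching a set inhibition limit, whatever the replicate mean, cut at about 25% in these data; inconclusive = mean inhibition reaches that limit but some replicates miss it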
ERAP1 HTS inh: inhibitors of human ERAP1 aminopeptidase; Q9NZ08; AID 652197; recombinant ERAP1, Leu-AMC fluorescence, 60 min; 0.15% of 340,000 active; inhibition, % at 10.7 µM;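 active = mean replicate inhibition of at least 30%, or all replicates individually reaching that 30% level; inactive = mean below 30% and not every replicate reaching it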
S100A4 MyoIIA: inhibitors of human S100A4 binding to myosin IIA peptide | P26447 | S100A4/TAMRA-MyoIIA peptide fluorescence polarization | inhibition, % at 10.7 µM | 0.14% of 360,000 active;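 active = mean inhibition of at least 70% across replicates, with every replicate also reaching that level; inconclusive = mean inhibition reaches 70% but some replicates fall short; inactive = mean inhibition below 70%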
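Test system: S100A4 monomer protein; Medium: HEPES pH 7.2 with CaCl2, KCl, NaCl, DTT, Triton; Probe or stimulus: TAMRA-labelled myosin IIA heavy-chain peptide probe, 5 nM; Doses: one dose per compound; Times: polarization read 5 min after assay mix addition, stable 5–60 min; Benchmarks: neutral control DMSO, positive control TFP.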
Ecoli rRNA inh: inhibits bacterial ribosomal RNA function over humanized ribosomes | GFP signal change (wild-type ribosome), % (concentration not given with the values) | E. coli WT GFP vs humanized-ribosome RFP mutants, fluorescence, 24 h; hits give low values; DMSO median 0, no signal -100 | AID 720706 | 1.6% of 350,000 active;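 active = significant combined selectivity score with lowered wild-type GFP, culture density cut under 30%, mutant RFP and density less affected; inactive = any of these conditions unmet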
Numbers stand for hits; - = inactive; ? = inconclusive; . = no result given; + = active, no number.

SMILES	SIRT5 block	E-selectin induc	AF4-AF9 inh	ERAP1 HTS inh	S100A4 MyoIIA	Ecoli rRNA inh
O=C(Cc1cccnc1)N1CCCCN2[C@H](C1)[C@H](c1ccc(C#CC3CC3)cc1)[C@@H]2CO	-	.	-	-	-	.
COc1cc2c(cc1OC)-c1c(OC)c(OC)cc3c1[C@H](C2)[N+](C)(C)CC3	.	.	-	79	-	-25
C[n+]1ccc(-c2ccncc2)cc1	-	.	-	31	-	-
O=C(NCC1=C(c2ccc3ccccc3c2)C[C@@H]2CC[C@H]1N2Cc1ccco1)c1ccc([N+](=O)[O-])cc1	-	-	28	-	-	-
c1ccc(-c2ccncc2)cc1	-	.	-	-	99	-
CSCCC(c1nnnn1-c1ccc2c(c1)OCCO2)N1CCC(n2c(=O)[nH]c3ccccc32)CC1 (stereo not given)	19	-	-	-	-	-
COc1cccc2c1C(=O)c1c(O)c3c(c(O)c1C2=O)CC(O)(C(C)=NO)CC3OC1CC(N)C(O)C(C)O1 (stereo not given)	-	-	?	33	+	-
COC(=O)[C@H]1[C@H](CO)[C@H]2Cn3c(ccc(-c4cccc(OC)c4)c3=O)[C@@H]1N2C(=O)c1ccccc1F	-	-	-	-	-	-
COC1CCC(OC2CC(C3(C)CCC4(CC(O)C(C)C(C(C)/C=C(\C)C(=O)C(C)CC(C)C(=O)O)O4)O3)OC3(OC(C4OC(O)(CO)C(C)CC4C)CC3C)C2C)OC1C (stereo not given)	24	.	-	-	-	.
CCCCCCCCCCCCCCCC[N+](C)(C)C	-	-	-	42	-	.
N#Cc1cccc(-c2ccc([C@@H]3[C@@H](CO)N4CCCCN(C(=O)Cc5cccnc5)C[C@@H]34)cc2)c1	-	-	-	-	-	-
CC(C)NC(=O)N1C[C@@H]2C(c3ccccc3)[C@H](C1)N2C (stereo not given in full)	.	.	.	.	.	-
COc1ccc2c3c([nH]c2c1)C(C)NCC3 (stereo not given)	.	.	30	-	-	.
CCCCCC[N+](=O)[O-]	.	.	.	-	-	-
O=C(Cc1ccccn1)N1CCCCN2[C@@H](CO)[C@@H](c3ccc(-c4ccccc4)cc3)[C@@H]2C1	-	-	-	-	-	-
Cc1nc2ccccc2c(=O)n1/N=C/c1cc(Br)cc(Br)c1O	-	-	-	-	-	-22
O=[N+]([O-])c1ccc(N2CC2)c([N+](=O)[O-])c1	.	-	-	-	-	-16
COc1cc2c(cc1O)C[C@H]1c3c(cc(O)c(OC)c3-2)CCN1C	-	-	-	-	-	.
Fc1ccc(C(OCCN2CCN(CCCc3ccccc3)CC2)c2ccc(F)cc2)cc1	-	-	29	-	-	-
CS(=O)(=O)N1C[C@@H]2N[C@H](C1)C2c1ccccc1 (stereo not given in full)	.	.	.	.	.	-
BrCC1C[n+]2c(SCc3ccccc3)nc3sc4c(c3c2O1)CCCC4 (stereo not given)	.	-	-	.	-	-
CCCCN1C(=O)/C(=C/C=C/c2ccco2)C(=O)NC1=S	38	.	-	-	-	-
CCN(CC)P(=O)(c1n(CC)cc[n+]1CC)N(CC)CC	-	.	-	109	-	-
O=c1c2ccccc2nc(/C=C/c2ccccc2)n1-c1ccccc1O	-	.	-	-	-	-
O=C(Cc1cccnc1)N1CCCCN2[C@H](CO)[C@H](c3ccc(/C=C/c4ccccc4)cc3)[C@@H]2C1	-	-	-	-	-	-
SMILES	SIRT5 block	E-selectin induc	AF4-AF9 inh	ERAP1 HTS inh	S100A4 MyoIIA	Ecoli rRNA inh
BrCCc1ccccc1	.	.	.	-	-	-
N#Cc1cccc(-c2ccc([C@H]3[C@@H](CO)N4CCCCN(C(=O)Cc5ccccc5)C[C@H]34)cc2)c1	-	-	-	-	-	-
COC(=O)[C@@H]1[C@@H](CO)[C@@H]2Cn3c(ccc(-c4ccccc4F)c3=O)[C@H]1N2CC1CCCC1	-	-	-	-	-	-
c1ccc(-c2cc(-c3ccccc3)[n+](-c3ccccc3)c(-c3ccccc3)c2)cc1	-	-	-	-	-	-
O=C(Cc1ccccc1)N1CCCCN2[C@@H](CO)[C@@H](c3ccc(C#Cc4ccccc4)cc3)[C@@H]2C1	-	-	-	-	-	-
CN1C(=O)C(=Cc2cc([N+](=O)[O-])ccc2N2CCCCC2)C(=O)N(C)C1=O	-	.	-	-	-	-
COP(=O)(C#Cc1ccccc1)C(O)c1ccc(Br)cc1 (stereo not given)	-	.	-	-	-	-30
CC(C)NC(=O)N1C[C@@H]2C(c3ccc(Br)cc3)[C@H](C1)N2C (stereo not given in full)	.	.	.	.	.	-
O=C(O)Cn1cc(/C=C2\C(=O)NC(=O)N(c3ccc(Br)cc3)C2=O)c2ccccc21	-	-	-	-	101	-
O=c1c2ccccc2nc(/C=C/c2ccc(O)cc2)n1-c1ccccc1O	-	.	-	-	-	-27
Cc1cccc(NP(=O)(Oc2ccccc2F)Oc2ccccc2F)c1C	-	.	-	-	-	-29
Nc1c2c(nc3sc4c(c13)CCCCC4)CCCC2	-	.	-	-	-	-23
Cc1cc2c(C(C)C)c(O)c(O)c(C=O)c2c(O)c1-c1c(C)cc2c(C(C)C)c(O)c(O)c(C=O)c2c1O	25	-	-	-	-	-7.7
Oc1ccccc1CN(CCc1ccccc1)Cc1ccccc1	-	-	-	-	-	-26
CC1(C)OC(c2ccccc2)=C/C(=C/C=C2C(=O)NC(=S)NC2=O)O1	-	533	-	-	-	-
COC(=O)C1=C(C(=O)OC)C2OC1c1cc3ccccc3cc12	.	-	-	-	-	-19
CS(=O)(=O)c1ccc(C2=C(CNC(=O)c3cccs3)[C@H]3CC[C@@H](C2)N3Cc2ccco2)cc1	-	-	-	-	-	-
Cc1ccc(OCCSC2=NN2c2cc(C)nc(N)n2)cc1	21	.	-	-	-	-
CCCN1[C@@H]2Cn3c(ccc(-c4ccc(F)cc4)c3=O)[C@H]1[C@@H](C(=O)OC)[C@@H]2CO	-	-	-	-	-	-
O=C(NCC1=C(c2ccc3ccccc3c2)C[C@@H]2CC[C@H]1N2Cc1ccco1)c1ccncc1	25	-	-	-	-	-
O=C(Cc1cccnc1)N1CCCCN2[C@H](CO)[C@H](c3ccc(C#CC4(O)CCCC4)cc3)[C@H]2C1	-	-	-	-	-	-
COc1ccc2[nH]c3c(c2c1)CCNC3C (stereo not given)	-	.	-	-	-	-
CCC(c1nnnn1-c1ccc2c(c1)OCCO2)N1CCC(n2c(=O)[nH]c3ccccc32)CC1 (stereo not given)	-	-	-	-	-	-
CC(=O)N1C[C@@H]2C(c3ccccc3)[C@H](C1)N2CC1CC1 (stereo not given in full)	.	.	.	.	.	-
